Test results published in ChEMBL document CHEMBL2390901, “Synthesis and biological evaluation of N-(4-hydroxy-3-mercaptonaphthalen-1-yl)amides as inhibitors of angiogenesis and tumor growth” (Eur J Med Chem, 2013).
Active and inactive are the calls of the source. The calls are words filed in the database; no cut-off is given here.

Legend:
[1] = tested on: HUVEC; assay: Antiangiogenic activity in HUVEC assessed as inhibition of tube formation at 10 uM after 6 hrs by matrigel assay; format: functional; conditions: Homo sapiens
Summary of the method: (§1)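 HUVECs seeded at 40,000 cells/well on Matrigel (gelled 30 min, 37 °C) in M199 with 5 % FBS plus compound or vehicle (0.5 % DMSO); 6 h at 37 °C, 5 % CO2. Tubes photographed by phase-contrast (×200); tube area measured as pixels and compared with vehicle. Mean ± SD of three independent experiments.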

[2] = tested on: PC-3; assay: Antiproliferative activity against human PC3 cells after 48 hrs by MTT assay; format: functional, cell-based; conditions: PC-3, 48 h
Summary of the method: (§2)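 Cells kept in RPMI 1640 with 10 % FBS at 37 °C, 5 % CO2. Seeded 5,000/well, allowed 4 h, then exposed to serial dilutions for 48 h. MTT added for the last 4 h; formazan dissolved in DMSO, absorbance at 570 nm.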

[3] = tested on: Aorta; assay: Antiangiogenic activity in Sprague-Dawley rat aortic rings assessed as reduction of microvessel outgrowth after 6 days by matrigel assay; format: functional, tissue-based
Summary of the method: (§3)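 Aortas from 8–10-week-old male Sprague Dawley rats cleaned of fibroadipose tissue, cut into 1-mm rings, embedded between two Matrigel layers. Compound or vehicle (0.5 % DMSO) added every other day for 6 days; imaged day 7 (×200). Sprouting area quantified as pixels versus vehicle; mean ± SD, three independent experiments.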

[4] = tested on: Aorta; assay: Antiangiogenic activity in Sprague-Dawley rat aortic rings assessed as inhibition of microvessel outgrowth at 1 uM after 6 days by matrigel assay; format: functional; conditions: 144 h; summary of the method: as §3
[5] = tested on: Aorta; assay: Antiangiogenic activity in Sprague-Dawley rat aortic rings assessed as inhibition of microvessel outgrowth at 10 uM after 6 days by matrigel assay; format: functional; conditions: 144 h; summary of the method: as §3
[6] = tested on: HCT-116; assay: Antiproliferative activity against human HCT116 cells after 48 hrs by MTT assay; format: functional, cell-based; conditions: HCT-116, 48 h; summary of the method: as §2
[7] = target: ALK tyrosine kinase receptor (Homo sapiens) (UniProt Q9UM73); assay: Inhibition of ALK (unknown origin) at 10 uM after 30 mins by fluorescence assay
Summary of the method: (§4)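 Single 10 μM test. Enzyme preincubated with compound in Hepes/Tris pH 7.4, EGTA/Tris, MgCl2, DTT, 0.008 % Tween 20. Substrate peptide and ATP added; 30 min at room temperature. Stopped with EDTA; europium-labelled anti-phospho PT66 antibody added, TR-FRET read after 60 min. Percent inhibition versus control enzyme activity; no-enzyme basal control; duplicate.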

[8] = tested on: HUVEC; assay: Antiangiogenic activity in HUVEC assessed as inhibition of tube formation at 50 uM after 6 hrs by matrigel assay; format: functional; conditions: Homo sapiens; summary of the method: as §1
[9] = tested on: MDA-MB-231; assay: Antiproliferative activity against human MDA-MB-231 cells after 48 hrs by MTT assay; format: functional, cell-based; conditions: MDA-MB-231, 48 h; summary of the method: as §2
[10] = target: RAC-alpha serine/threonine-protein kinase (Homo sapiens) (UniProt P31749); assay: Inhibition of AKT1 (unknown origin) at 10 uM after 30 mins by fluorescence assay; summary of the method: as §4
[11] = tested on: Aorta; assay: Antiangiogenic activity in Sprague-Dawley rat aortic rings assessed as inhibition of microvessel outgrowth at 50 uM after 6 days by matrigel assay; format: functional; conditions: for inhibition at 50 µM: 144 h; summary of the method: as §3
[12] = tested on: HUVEC; assay: Antiproliferative activity against human HUVEC cells after 48 hrs by MTT assay; format: functional, cell-based; summary of the method: as §2
[13] = tested on: A549; assay: Antiproliferative activity against human A549 cells after 48 hrs by MTT assay; format: functional, cell-based; conditions: A549, 48 h; summary of the method: as §2
[14] = tested on: K562; assay: Antiproliferative activity against human K562 cells after 48 hrs by MTT assay; format: functional, cell-based; conditions: K562, 48 h; summary of the method: as §2
[15] = tested on: MCF7; assay: Antiproliferative activity against human MCF7 cells after 48 hrs by MTT assay; format: functional, cell-based; conditions: MCF7, 48 h; summary of the method: as §2
[16] = target: Platelet-derived growth factor receptor beta (Homo sapiens) (UniProt P09619); assay: Inhibition of PDGFR-beta (unknown origin) at 10 uM after 30 mins by fluorescence assay
[17] = target: Vascular endothelial growth factor receptor 2 (Homo sapiens) (UniProt P35968); assay: Inhibition of VEGFR2 (unknown origin) at 10 uM after 30 mins by fluorescence assay
Chain of Vascular endothelial growth factor receptor 2 (Homo sapiens) (P35968 whole entry): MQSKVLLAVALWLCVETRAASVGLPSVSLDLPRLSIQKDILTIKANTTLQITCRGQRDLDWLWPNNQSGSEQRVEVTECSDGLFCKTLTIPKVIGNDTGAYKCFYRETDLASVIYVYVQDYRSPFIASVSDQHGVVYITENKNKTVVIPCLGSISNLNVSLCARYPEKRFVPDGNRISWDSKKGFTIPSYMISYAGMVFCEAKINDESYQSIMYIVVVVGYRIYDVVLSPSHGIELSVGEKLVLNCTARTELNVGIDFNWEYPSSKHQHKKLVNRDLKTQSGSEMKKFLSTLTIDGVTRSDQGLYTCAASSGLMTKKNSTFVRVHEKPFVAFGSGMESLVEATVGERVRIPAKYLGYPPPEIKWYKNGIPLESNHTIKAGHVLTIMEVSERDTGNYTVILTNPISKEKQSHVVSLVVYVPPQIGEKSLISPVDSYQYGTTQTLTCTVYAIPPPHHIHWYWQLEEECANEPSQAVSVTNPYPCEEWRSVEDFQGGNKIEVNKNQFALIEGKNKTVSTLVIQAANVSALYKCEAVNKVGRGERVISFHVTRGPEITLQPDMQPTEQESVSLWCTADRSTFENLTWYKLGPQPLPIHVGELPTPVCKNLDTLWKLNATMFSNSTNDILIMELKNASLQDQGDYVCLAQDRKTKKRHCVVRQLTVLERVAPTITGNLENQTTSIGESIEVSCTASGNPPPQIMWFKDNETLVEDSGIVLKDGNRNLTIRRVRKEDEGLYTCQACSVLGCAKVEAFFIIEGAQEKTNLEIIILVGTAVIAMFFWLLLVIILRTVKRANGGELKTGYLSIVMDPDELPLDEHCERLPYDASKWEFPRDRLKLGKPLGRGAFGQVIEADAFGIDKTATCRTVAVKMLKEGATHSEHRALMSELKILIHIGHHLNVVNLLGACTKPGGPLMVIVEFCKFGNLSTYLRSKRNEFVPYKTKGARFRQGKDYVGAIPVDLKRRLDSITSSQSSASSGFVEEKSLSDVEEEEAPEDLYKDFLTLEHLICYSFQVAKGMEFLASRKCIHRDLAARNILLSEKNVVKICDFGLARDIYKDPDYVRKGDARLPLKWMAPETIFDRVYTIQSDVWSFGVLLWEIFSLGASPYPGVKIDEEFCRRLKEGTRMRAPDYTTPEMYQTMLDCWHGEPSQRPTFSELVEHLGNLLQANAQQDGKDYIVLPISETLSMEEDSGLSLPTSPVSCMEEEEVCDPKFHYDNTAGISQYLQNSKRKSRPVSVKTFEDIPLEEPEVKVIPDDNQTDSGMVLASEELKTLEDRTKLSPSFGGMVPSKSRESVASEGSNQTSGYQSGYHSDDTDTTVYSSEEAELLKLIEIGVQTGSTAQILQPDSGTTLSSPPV

Chain of RAC-alpha serine/threonine-protein kinase (Homo sapiens) (P31749 whole entry): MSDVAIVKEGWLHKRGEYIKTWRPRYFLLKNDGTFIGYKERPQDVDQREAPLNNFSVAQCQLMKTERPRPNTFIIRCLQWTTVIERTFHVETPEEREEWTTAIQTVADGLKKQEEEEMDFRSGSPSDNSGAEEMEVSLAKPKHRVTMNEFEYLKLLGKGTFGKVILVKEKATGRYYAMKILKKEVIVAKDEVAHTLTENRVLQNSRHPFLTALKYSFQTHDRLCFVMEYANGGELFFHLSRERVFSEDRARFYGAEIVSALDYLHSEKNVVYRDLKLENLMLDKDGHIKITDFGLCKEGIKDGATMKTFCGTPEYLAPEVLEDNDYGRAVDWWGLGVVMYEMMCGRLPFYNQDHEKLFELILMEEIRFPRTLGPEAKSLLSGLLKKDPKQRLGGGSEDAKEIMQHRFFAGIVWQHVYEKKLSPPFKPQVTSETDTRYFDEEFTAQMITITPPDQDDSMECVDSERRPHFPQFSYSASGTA
Chain of ALK tyrosine kinase receptor (Homo sapiens) (Q9UM73 19-1620 limits assumed): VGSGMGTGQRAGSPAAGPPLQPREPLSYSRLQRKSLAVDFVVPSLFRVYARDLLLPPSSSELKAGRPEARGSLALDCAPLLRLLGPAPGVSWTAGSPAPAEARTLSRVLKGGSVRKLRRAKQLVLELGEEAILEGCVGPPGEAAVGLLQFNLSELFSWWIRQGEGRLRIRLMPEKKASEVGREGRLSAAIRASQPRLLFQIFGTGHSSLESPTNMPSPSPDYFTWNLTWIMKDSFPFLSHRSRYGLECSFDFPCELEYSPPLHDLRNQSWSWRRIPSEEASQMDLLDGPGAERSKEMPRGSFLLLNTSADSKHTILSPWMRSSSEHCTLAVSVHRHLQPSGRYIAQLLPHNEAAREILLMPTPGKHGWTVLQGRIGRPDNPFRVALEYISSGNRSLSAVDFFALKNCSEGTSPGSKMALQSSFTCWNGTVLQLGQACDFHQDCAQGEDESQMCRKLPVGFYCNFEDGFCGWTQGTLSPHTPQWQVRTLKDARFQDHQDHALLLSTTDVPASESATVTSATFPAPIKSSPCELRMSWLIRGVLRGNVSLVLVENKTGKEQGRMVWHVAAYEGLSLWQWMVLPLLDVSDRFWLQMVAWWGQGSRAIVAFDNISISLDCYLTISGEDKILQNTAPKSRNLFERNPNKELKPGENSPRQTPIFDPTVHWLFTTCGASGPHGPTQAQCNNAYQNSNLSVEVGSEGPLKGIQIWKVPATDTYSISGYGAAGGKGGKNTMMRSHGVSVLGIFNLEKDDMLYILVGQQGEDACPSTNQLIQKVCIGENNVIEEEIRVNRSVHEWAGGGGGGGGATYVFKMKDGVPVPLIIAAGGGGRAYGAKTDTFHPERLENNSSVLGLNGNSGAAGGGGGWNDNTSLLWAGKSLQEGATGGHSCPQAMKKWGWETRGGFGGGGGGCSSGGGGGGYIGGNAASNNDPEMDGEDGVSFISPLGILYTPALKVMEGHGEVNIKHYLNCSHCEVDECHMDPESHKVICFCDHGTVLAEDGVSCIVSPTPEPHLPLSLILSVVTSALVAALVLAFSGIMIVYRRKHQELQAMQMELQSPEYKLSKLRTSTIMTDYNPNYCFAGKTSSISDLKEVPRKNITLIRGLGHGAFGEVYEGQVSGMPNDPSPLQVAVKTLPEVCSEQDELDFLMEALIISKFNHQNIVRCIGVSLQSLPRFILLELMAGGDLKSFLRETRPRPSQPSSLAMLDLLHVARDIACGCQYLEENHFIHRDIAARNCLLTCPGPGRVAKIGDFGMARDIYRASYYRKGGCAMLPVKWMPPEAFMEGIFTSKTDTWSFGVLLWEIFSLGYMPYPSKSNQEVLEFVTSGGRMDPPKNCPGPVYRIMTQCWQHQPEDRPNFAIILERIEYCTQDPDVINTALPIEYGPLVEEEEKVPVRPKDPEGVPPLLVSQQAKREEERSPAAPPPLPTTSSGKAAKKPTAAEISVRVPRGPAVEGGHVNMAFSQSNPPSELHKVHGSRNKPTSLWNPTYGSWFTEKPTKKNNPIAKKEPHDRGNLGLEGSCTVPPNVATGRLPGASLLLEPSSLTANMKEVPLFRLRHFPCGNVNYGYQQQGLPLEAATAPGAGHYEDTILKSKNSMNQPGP
Chain of Platelet-derived growth factor receptor beta (Homo sapiens) (P09619 whole entry): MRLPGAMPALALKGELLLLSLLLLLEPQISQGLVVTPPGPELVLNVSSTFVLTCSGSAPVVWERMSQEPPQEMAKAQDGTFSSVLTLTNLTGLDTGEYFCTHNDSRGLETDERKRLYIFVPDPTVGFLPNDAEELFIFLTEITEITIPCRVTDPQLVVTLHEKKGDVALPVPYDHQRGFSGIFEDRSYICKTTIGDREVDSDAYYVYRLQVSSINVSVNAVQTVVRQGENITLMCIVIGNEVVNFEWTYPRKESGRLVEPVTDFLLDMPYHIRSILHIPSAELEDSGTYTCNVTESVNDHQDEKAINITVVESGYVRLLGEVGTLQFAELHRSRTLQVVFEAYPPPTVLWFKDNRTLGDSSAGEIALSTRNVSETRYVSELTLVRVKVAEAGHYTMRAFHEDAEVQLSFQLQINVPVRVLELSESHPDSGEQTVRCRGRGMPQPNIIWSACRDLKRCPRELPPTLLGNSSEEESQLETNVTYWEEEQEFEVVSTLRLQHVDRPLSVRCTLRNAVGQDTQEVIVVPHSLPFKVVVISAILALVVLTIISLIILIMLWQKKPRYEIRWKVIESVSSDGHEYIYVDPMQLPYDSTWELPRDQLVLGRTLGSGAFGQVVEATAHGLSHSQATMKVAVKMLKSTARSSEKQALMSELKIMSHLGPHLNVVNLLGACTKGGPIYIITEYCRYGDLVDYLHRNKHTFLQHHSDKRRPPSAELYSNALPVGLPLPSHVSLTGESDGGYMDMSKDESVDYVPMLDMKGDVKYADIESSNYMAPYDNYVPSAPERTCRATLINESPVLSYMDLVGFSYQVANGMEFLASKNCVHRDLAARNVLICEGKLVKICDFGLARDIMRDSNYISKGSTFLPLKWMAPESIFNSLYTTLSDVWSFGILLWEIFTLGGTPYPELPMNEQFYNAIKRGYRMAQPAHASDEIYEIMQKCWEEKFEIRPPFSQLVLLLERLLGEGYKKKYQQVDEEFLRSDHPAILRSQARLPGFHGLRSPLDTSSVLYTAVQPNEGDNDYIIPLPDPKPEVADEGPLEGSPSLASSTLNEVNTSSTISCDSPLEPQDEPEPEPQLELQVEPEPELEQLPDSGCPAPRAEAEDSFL

| SMILES | IC50 [2] [µM] | IC50 [6] [µM] | inhibition [7] | IC50 [9] [µM] | inhibition [10] [%] | IC50 [13] [µM] | IC50 [14] [µM] | IC50 [15] [µM] | inhibition [16] [%] | inhibition [17] [%] | inhibition at 10 µM [1] [%] | Activity [3] | inhibition at 1 µM [4] [%] | inhibition at 10 µM [5] [%] | inhibition at 50 µM [8] [%] | inhibition at 50 µM [11] [%] | IC50 [12] [µM] | inhibition [11] | inhibition [1] |
| --- | --- | --- | --- | --- | --- | --- | --- | --- | --- | --- | --- | --- | --- | --- | --- | --- | --- | --- | --- |
| Cc1nnc(Sc2cc(NC(=O)c3ccc(Cl)cc3)c3ccccc3c2O)s1 | 49.5 | > 100 | 9.25% | > 100 | 8.48 |  |  |  |  |  | 81 | Dose-dependent effect | 18 | 23 | > 80 | 91 |  |  |  |
| CNC(=O)c1cc(Oc2ccc(NC(=O)Nc3ccc(Cl)c(C(F)(F)F)c3)cc2)ccn1 [SORAFENIB] | 24.2 | 8.08 |  | 14.6 |  | 12.5 | 13.8 | 7.33 |  |  |  |  |  |  |  |  | 6.42 |  |  |
| COc1ccc(/C=C/C(=O)Nc2cc(Sc3ncn[nH]3)c(O)c3ccccc23)cc1OC | > 100 | > 100 | 14.9% | 52.5 | 31.6 |  |  |  |  |  |  |  |  |  |  |  |  | Active |  |
| O=C(Nc1cc(Sc2ncnc3nc[nH]c23)c(O)c2ccccc12)c1ccc([N+](=O)[O-])cc1 | > 100 | > 100 |  | > 100 |  |  |  |  |  |  |  |  |  |  |  |  |  | Active |  |
| O=C(Nc1cc(Sc2ncn[nH]2)c(O)c2ccccc12)c1ccccc1[N+](=O)[O-] | 52.5 | 10.2 | 56.8% | 21.4 | 85.8 | 40.5 | 10.8 | 2.81 | 37.9 | 65.2 | 83 | Dose-dependent effect | 91 |  | > 80 | 95 | 5.34 |  |  |
| O=C(/C=C/c1ccc([N+](=O)[O-])cc1)Nc1cc(Sc2ncn[nH]2)c(O)c2ccccc12 | > 100 | > 100 | inactive | > 100 | 40.6 |  |  |  |  |  |  |  |  |  |  |  |  | Active |  |
| O=C(/C=C/c1ccc(Cl)cc1)Nc1cc(Sc2ncn[nH]2)c(O)c2ccccc12 | > 100 | > 100 | 0.7% | > 100 | 31.8 |  |  |  |  |  |  |  |  |  |  |  |  | Active |  |
| O=C(Nc1cc(Sc2ncnc3nc[nH]c23)c(O)c2ccccc12)c1ccccc1[N+](=O)[O-] | > 100 | 31.7 | inactive | 54.2 | 50.7 | > 100 | 37.2 | > 100 |  |  |  | Dose-dependent effect | > 70 |  | > 80 | 96 |  |  |  |
| O=C(Nc1cc(Sc2nncs2)c(O)c2ccccc12)c1ccc(Cl)cc1 | > 100 | > 100 | 4.2% | > 100 | 7.5 |  |  |  |  |  |  |  |  |  | > 80 |  |  | Active |  |
| O=C(Nc1cc(Sc2ncnc3nc[nH]c23)c(O)c2ccccc12)c1ccc(Cl)cc1 | 66.4 | > 100 | inactive | 23 | 21.7 | 38.4 | 16.9 | 14.4 |  |  |  | Dose-dependent effect | > 70 |  |  | 92 | 7.53 |  |  |
| Cn1nnnc1Sc1cc(NC(=O)c2ccc(Cl)cc2)c2ccccc2c1O | > 100 | > 100 | inactive | > 100 | 13.1 |  |  |  |  |  |  |  |  |  |  |  |  | Active |  |
| CN[C@@H]1C[C@H]2O[C@@](C)([C@@H]1OC)n1c3ccccc3c3c4c(c5c6ccccc6n2c5c31)C(=O)NC4 |  |  | 97.9% |  |  |  |  |  |  |  |  |  |  |  |  |  |  |  |  |
| O=C(/C=C/c1ccccc1)Nc1cc(Sc2ncn[nH]2)c(O)c2ccccc12 | > 100 | > 100 | inactive | > 100 | 26.1 |  |  |  |  |  |  |  |  |  | > 80 |  |  | Active |  |

Second part, led by results:

| IC50 [2] [µM] | IC50 [6] [µM] | inhibition [7] | IC50 [9] [µM] | inhibition [10] [%] | IC50 [13] [µM] | IC50 [14] [µM] | IC50 [15] [µM] | inhibition [16] [%] | inhibition [17] [%] | SMILES | inhibition at 10 µM [1] [%] | Activity [3] | inhibition at 1 µM [4] [%] | inhibition at 10 µM [5] [%] | inhibition at 50 µM [8] [%] | inhibition at 50 µM [11] [%] | IC50 [12] [µM] | inhibition [11] | inhibition [1] |
| --- | --- | --- | --- | --- | --- | --- | --- | --- | --- | --- | --- | --- | --- | --- | --- | --- | --- | --- | --- |
| 59.5 | > 100 | inactive | > 100 | 20.2 |  |  |  |  |  | Cc1cccc(C(=O)Nc2cc(Sc3ncn[nH]3)c(O)c3ccccc23)c1 |  |  |  |  |  |  |  | Active |  |
| 53.5 | > 100 | 3.37% | > 100 | 37.3 |  |  |  |  |  | O=C(Nc1cc(Sc2ncn[nH]2)c(O)c2ccccc12)c1ccc([N+](=O)[O-])cc1 |  |  |  |  | > 80 |  |  | Active |  |
| > 100 | > 100 | inactive | > 100 | 30.8 |  |  |  |  |  | COc1ccc(C(=O)Nc2cc(Sc3ncn[nH]3)c(O)c3ccccc23)cc1 |  |  |  |  |  |  |  | Active |  |
| 42.1 | > 100 | inactive | > 100 | 19.4 |  |  |  |  |  | COc1cccc(C(=O)Nc2cc(Sc3ncn[nH]3)c(O)c3ccccc23)c1 |  |  |  |  |  |  |  | Active |  |
| > 100 | > 100 | inactive | 45.1 | 41.6 |  |  |  |  |  | O=C(Nc1cc(Sc2ncn[nH]2)c(O)c2ccccc12)c1ccc2ccccc2c1 |  |  |  |  |  |  |  | Active |  |
| 5.52 | 43.3 | inactive | 25.7 | 50.1 | 41.9 | 18.8 | > 100 |  |  | O=C(Nc1cc(Sc2ncn[nH]2)c(O)c2ccccc12)c1ccc(Cl)cc1 |  |  |  |  | 65 |  | > 100 | inactive | Active |
| 26.9 | 70.2 | inactive | 48 | 29.3 |  |  |  |  |  | O=C(Nc1cc(Sc2ncn[nH]2)c(O)c2ccccc12)c1cccc([N+](=O)[O-])c1 |  |  |  |  |  |  |  | Active |  |
| 85.6 | > 100 | inactive | > 100 | 46 |  |  |  |  |  | O=C(Nc1cc(Sc2ncn[nH]2)c(O)c2ccccc12)c1cccc(Cl)c1 |  |  |  |  | > 80 |  |  | Active |  |
